The values below come from ChEMBL document CHEMBL1145773, “Design, synthesis, SAR, and molecular modeling studies of acylthiocarbamates: a novel series of potent non-nucleoside HIV-1 reverse transcriptase inhibitors structurally related to phenethylthiazolylthiourea derivatives” (J Med Chem, 2003).

For one assay, the system named is MT4. As to the kind of experiment: Selectivity index which is the ratio of CC50 and EC50 was determined. Format: functional, Homo sapiens. Put shortly: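 MT-4 cells (1 × 10^4/well) were seeded with or without serial compound dilutions, then infected with HIV-1 IIIB at enough CCID50 for complete cytopathogenicity by day 4. Cultures were incubated at 37 °C and viability was read by MTT. […] Cytotoxicity was run in parallel on mock-infected cells, and SI = CC50/EC50. Data are means of three separate experiments.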

The subject of another assay is MT-4 (Homo sapiens). As to the kind of experiment: Concentration required to reduce the viability of mock-infected MT-4 cells by 50% was determined by MTT method. The conditions noted are these: MT4. (Tetrazolium dyes change colour on reduction, which living cells bring about.)

Structures are written as SMILES. Bounds are passed on as bounds.

Consider `COc1cc(C(=O)N(C(=S)OCCOc2ccccc2)c2ccccc2)cc(OC)c1OC`, for which the SI in the assay with MT4 is given as >20.8. Also, the CC50 in the assay with MT-4 (Homo sapiens) was > 200 µM.

In the case of `CC(COc1ccccc1)OC(=S)N(C(=O)c1cccs1)c1cccc(Cl)c1` (stereo not drawn), the SI in the assay on MT4 is listed as >9. Besides, the CC50 with MT-4 (Homo sapiens) was > 100 µM. `O=C1c2ccccc2C(=O)N1CCOC(=S)N(C(=O)c1cccs1)c1ccc(F)cc1`: in the assay with MT4, the SI is >1000. Also, the CC50 with MT-4 (Homo sapiens) is > 100 µM. The matching figures for `O=C(/C=C/c1ccccc1)N(C(=S)OCCOc1ccccc1)c1ccccc1`: 8.65 and 66.6 µM. With `O=C(c1ccccc1)N(C(=S)OCCSc1ccccc1)c1ccccc1`, the half-maximal cytotoxic concentration (CC50) in the assay on MT-4 (Homo sapiens) was 44 µM. In the case of `O=C(c1ccc(Cl)cc1Cl)N(C(=S)OCCOc1ccccc1)c1ccccc1`, the SI in the assay on MT4 is reported as 3.7. Further, in the assay with MT-4 (Homo sapiens), the CC50 came out at 43 µM. Consider `O=C(c1ccco1)N(C(=S)OCCc1ccccc1)c1ccccc1`, for which the SI in the assay on MT4 stood at 24. In the assay on MT-4 (Homo sapiens), the CC50 amounted to 102 µM. Regarding `O=C(c1ccco1)N(C(=S)OCc1ccccc1)c1ccccc1`, the SI with MT4 was found to be 1.9.

On to `O=C(c1ccc(Cl)cc1)N(C(=S)OCCOc1ccccc1)c1ccccc1`, for which, in the assay on MT4, the SI was 12.9. The CC50 with MT-4 (Homo sapiens) amounted to 133 µM.

Consider `CC(COc1ccccc1)OC(=S)N(C(=O)c1cccs1)c1ccc([N+](=O)[O-])cc1` (stereo not drawn), for which, in the assay on MT4, the SI was 10.5. In the assay with MT-4 (Homo sapiens), this molecule gave a CC50 of 63 µM.

Take `O=C(c1ccc(Cl)c([N+](=O)[O-])c1)N(C(=S)OCCOc1ccccc1)c1ccccc1`: in the assay with MT4, the SI is listed as 10.5. In the assay on MT-4 (Homo sapiens), the CC50 is 80 µM. The matching figures for `O=C1c2ccccc2C(=O)N1CCOC(=S)N(C(=O)c1cccs1)c1cccc(Br)c1`: 44 and 53 µM. In the same order, the values of `O=C1c2ccccc2C(=O)N1CCOC(=S)N(C(=O)c1cccs1)c1ccc(I)cc1` are 1800 and 18 µM. With `O=C(/C=C/c1ccccc1)N(C(=S)OCCc1ccccc1)c1ccccc1`, the SI in the assay with MT4 came to 9. The molecule further returned a CC50 in the assay on MT-4 (Homo sapiens) of 40.4 µM. In the same order, the values of `COc1cccc(N(C(=O)c2cccs2)C(=S)OCCN2C(=O)c3ccccc3C2=O)c1` are >28 and > 100 µM.

As for `O=C(c1ccccc1)N(C(=S)OCCc1ccccc1)c1ccccc1`, the SI in the assay with MT4 stood at 22. In the assay with MT-4 (Homo sapiens), this molecule displayed a CC50 of 91 µM. In the same order, the values of `CCN(CC)c1ccc(N(C(=O)c2cccs2)C(=S)OCCN2C(=O)c3ccccc3C2=O)cc1` are 9 and > 100 µM. The matching figures for `CCCCOC(=O)N(C(=S)OC(C)COc1ccccc1)c1ccccc1` (stereo not drawn): >4 and > 200 µM. As for `Cc1ccc(N(C(=O)c2cccs2)C(=S)OCCN2C(=O)c3ccccc3C2=O)cc1`, the SI with MT4 is >250. Further, in the assay on MT-4 (Homo sapiens), the half-maximal cytotoxic concentration (CC50) was > 100 µM. In the same order, the values of `CCc1ccc(N(C(=O)c2ccco2)C(=S)OCCN2C(=O)c3ccccc3C2=O)cc1` are >3333 and > 100 µM. The matching figures for `O=C1c2ccccc2C(=O)N1CCOC(=S)N(C(=O)c1cccs1)c1cccc([N+](=O)[O-])c1`: 263 and 100 µM. For `CC(COc1ccccc1)OC(=S)N(C(=O)COc1ccccc1)c1ccccc1` (stereo not drawn), in the assay with MT4, the SI stood at 87.4. The CC50 in the assay on MT-4 (Homo sapiens) stood at 122 µM.

As to `Cc1ccc(C(=O)N(C(=S)OCCOc2ccccc2)c2ccccc2)cc1`, in the assay on MT4, the SI is on record as >20.2. The CC50 with MT-4 (Homo sapiens) was > 200 µM. In the same order, the values of `O=C(c1ccccc1)N(C(=S)OCCOc1ccccc1)c1ccccc1` are 15.2 and 122 µM.

In the case of `Cc1cccc(N(C(=O)c2cccs2)C(=S)OCCN2C(=O)c3ccccc3C2=O)c1`, in the assay with MT4, the SI is listed as >10. In the assay with MT-4 (Homo sapiens), the CC50 was > 100 µM. In the same order, the values of `COc1ccccc1N(C(=O)c1cccs1)C(=S)OCCN1C(=O)c2ccccc2C1=O` are >9 and > 100 µM.

For the molecule `CC(COc1ccccc1)OC(=S)N(C(=O)c1cccs1)c1ccc(Cl)cc1` (stereo not drawn), the SI in the assay on MT4 was >9. Besides, in the assay on MT-4 (Homo sapiens), the 50% cytotoxic concentration (CC50) was > 100 µM.

As for `O=C1c2ccccc2C(=O)N1CCOC(=S)N(C(=O)c1cccs1)c1cccc(C(F)(F)F)c1`, the SI with MT4 was >9. In addition, the CC50 in the assay with MT-4 (Homo sapiens) is > 100 µM. The matching figures for `Cc1ccccc1N(C(=O)c1cccs1)C(=S)OCCN1C(=O)c2ccccc2C1=O`: >9 and > 100 µM. With `CC(COc1ccccc1)OC(=S)N(C(=O)Oc1ccccc1)c1ccccc1` (stereo not drawn), the CC50 in the assay with MT-4 (Homo sapiens) is > 200 µM. `CC(COc1ccccc1)OC(=S)N(C(=O)c1cccc2ccccc12)c1ccccc1` (stereo not drawn): the SI in the assay on MT4 is >33.3. Turning to `O=C(c1ccc(Cl)cc1)N(C(=S)OCCc1ccccc1)c1ccccc1`, in the assay on MT4, the SI was 10.7. In the assay on MT-4 (Homo sapiens), this molecule came in with a CC50 of 43 µM.

With `CC(COc1ccccc1)OC(=S)N(C(=O)c1cccc([N+](=O)[O-])c1)c1ccccc1` (stereo not drawn), the SI in the assay with MT4 is listed as >55.5. Further, in the assay with MT-4 (Homo sapiens), the CC50 is > 200 µM. In the case of `O=C(c1ccccc1)N(C(=S)OCCOc1ccccc1)c1ccc(F)cc1`, the SI with MT4 is on record as 17.6. Further, the midpoint of cytotoxicity with MT-4 (Homo sapiens), the CC50, lay at 70.7 µM. As to `CC(COc1ccccc1)OC(=S)N(C(=O)c1cccs1)c1ccccc1` (stereo not drawn), in the assay on MT4, the SI was >100. Also, the CC50 with MT-4 (Homo sapiens) is > 200 µM.

For `CCc1ccccc1N(C(=O)c1cccs1)C(=S)OCCN1C(=O)c2ccccc2C1=O`, the SI with MT4 was >9. Moreover, in the assay on MT-4 (Homo sapiens), the CC50 was > 100 µM. `O=C1c2ccccc2C(=O)N1CCOC(=S)N(C(=O)c1ccccc1)c1ccc(Br)cc1`: in the assay on MT4, the SI was >5714. Besides, the CC50 with MT-4 (Homo sapiens) was > 200 µM. In the same order, the values of `O=C1c2ccccc2C(=O)N1CCOC(=S)N(C(=O)c1cccs1)c1cccc(Cl)c1` are >17 and > 100 µM. In the same order, the values of `CC(=O)c1cccc(N(C(=O)c2cccs2)C(=S)OCCN2C(=O)c3ccccc3C2=O)c1` are >17 and > 100 µM.

For the molecule `O=C1c2ccccc2C(=O)N1CCOC(=S)N(C(=O)c1cccs1)c1cccc(F)c1`, in the assay with MT4, the SI is listed as >9. The CC50 with MT-4 (Homo sapiens) is > 100 µM. On to `CCOc1ccc(N(C(=O)c2ccc(Cl)nc2)C(=S)OCCN2C(=O)c3ccccc3C2=O)cc1`, for which, in the assay with MT4, the SI is reported as >200.

`O=C(c1ccco1)N(C(=S)OCCOc1ccccc1)c1ccccc1`: the SI in the assay on MT4 was determined as 9.7. For the same molecule, the midpoint of cytotoxicity in the assay on MT-4 (Homo sapiens), the CC50, lay at 82 µM. In the case of `O=C(c1ccccc1)N(C(=S)OCCOc1ccccc1)C1CCCCC1`, the CC50 in the assay on MT-4 (Homo sapiens) was > 200 µM. Consider `O=C(COc1ccccc1)N(C(=S)OCCOc1ccccc1)c1ccccc1`, for which the SI in the assay with MT4 worked out at 17.1. Besides, in the assay with MT-4 (Homo sapiens), the CC50 came out at 103 µM. As to `O=C(c1cc(Cl)cc(Cl)c1)N(C(=S)OCCOc1ccccc1)c1ccccc1`, in the assay on MT4, the SI is recorded as 4.8. Also, the 50% cytotoxic concentration (CC50) in the assay with MT-4 (Homo sapiens) turned out to be 43 µM.

As to `O=C(c1ccccc1)N(C(=S)OCc1ccco1)c1ccccc1`, in the assay on MT-4 (Homo sapiens), the CC50 was 38.3 µM. As for `CC(COc1ccccc1)OC(=S)N(C(=O)c1ccco1)c1ccccc1` (stereo not drawn), the SI in the assay with MT4 is reported as 39.6. For the same molecule, half-maximal cytotoxicity in the assay with MT-4 (Homo sapiens) (CC50) was put at 51.5 µM.

As for `O=C1c2ccccc2C(=O)N1CCOC(=S)N(C(=O)c1cccs1)c1ccccc1Cl`, the SI with MT4 is given as 9. For the same molecule, the 50% cytotoxic concentration (CC50) in the assay on MT-4 (Homo sapiens) was > 100 µM. For `CCCOC(=O)N(C(=S)OC(C)COc1ccccc1)c1ccccc1` (stereo not drawn), the SI in the assay on MT4 was >1.5. The cytotoxic concentration (CC50) in the assay on MT-4 (Homo sapiens) is > 200 µM. For the molecule `CC(COc1ccccc1)OC(=S)N(C(=O)c1ccccc1)c1ccccc1` (stereo not drawn), the SI in the assay on MT4 is on record as >153.8. Moreover, the 50% cytotoxic concentration (CC50) in the assay on MT-4 (Homo sapiens) is > 200 µM.

As a reminder, the CC50 is the concentration at which the toxic effect on the cells reaches its halfway point. Higher therefore signals lower toxicity to the cells.
